# Screening results: PubChem, several laboratories
# Sampled rows, rich in hits. Any-hit rate of the full collection: about 2.9%.
# SENP1 FRET inh: blocks the human SENP1 SUMO protease catalytic domain; Q9P0U3; inhibition, % at 10 µM; recombinant SENP1 catalytic domain, CyPet-SUMO1-YPet FRET cleavage; 0.21% of 360,000 active;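 active means inhibition at least 30% at 10 µM, raw YFP signal under a set limit, fluorescence ratio 0.5 to 1.5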;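 further: 0% = enzyme with DMSO and 100% = no enzyme wells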
#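 Test system: hSENP1 catalytic domain, recombinant; Amount: 20 pM final SENP1 enzyme; Medium: Tris pH 8 buffer plus EDTA, NaCl, BME, BSA, NP40, catalase; Schedule: 50 min enzyme reaction, room temperature, light-protected; Technique: FRET fluorescence in CFP and YFP emission channels; Controls: no-enzyme wells low, DMSO-plus-enzyme wells high control.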
# SENP6 inh: inhibitors of human SENP6 protease. Q9GZR1. Recombinant SENP6 catalytic domain, aminoluciferin luminescence. inhibition, % at 10 µM. 1.8% of 330,000 active. AID 2599;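 active means inhibition above about 50% at the single tested dose, limit read from the data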;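 further: plate controls were DMSO wells with enzyme for no effect and DMSO wells lacking enzyme for full effect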
# HSP90 inh: blocks HSP90-mediated luciferase refolding in reticulocyte lysate | 0.91% of 290,000 active | Rabbit reticulocyte lysate, luciferase refolding luminescence, 3 h | inhibition, % at 5.6 µM | AID 1789;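 active means inhibition above the screen-wide mean plus 3 SD, computed separately per campaign, cut at about 16% in these data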;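 further: 0% = DMSO wells and 100% = 60 µM geldanamycin wells; inhibitors lower the luminescence because luciferase stays unfolded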
# SENP7 inh: blocks the human protease SENP7; Q9BQF6; recombinant SENP7, Z-RLRGG-aminoluciferin luminescence, 40 min; inhibition, % at 5 µM; 1.5% of 330,000 active; AID 434973;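 active means inhibition above about 50% at the single test dose, limit read from the data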;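 further: plate controls were DMSO with enzyme for no effect and no enzyme buffer wells for full effect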
# SENP8 block-1: blocks the human protease SENP8; 1.2% of 330,000 active; purified SENP8, Z-RLRGG-aminoluciferin cleavage, luminescence; Q96LD8; inhibition, % at 10 µM; in the data active means inhibition above about 50%
# Target sequence (Q96LD8 whole entry, looked up): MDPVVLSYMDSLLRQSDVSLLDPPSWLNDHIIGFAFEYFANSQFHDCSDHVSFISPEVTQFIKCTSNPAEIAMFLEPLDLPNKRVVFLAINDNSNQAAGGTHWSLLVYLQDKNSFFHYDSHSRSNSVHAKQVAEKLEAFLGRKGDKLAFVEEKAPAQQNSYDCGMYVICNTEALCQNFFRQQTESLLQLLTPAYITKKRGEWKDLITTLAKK
# SENP8 block-2: SENP8 (human) protease inhibition | Q96LD8 | recombinant SENP8, Nedd8 substrate fluorescence | inhibition, % at 20 µM | 0.64% of 360,000 active; in the data active means inhibition mostly above about 40%, no sharp cut-off; inactive means mostly below about 27%
# Numbers without * were called inactive; i = inactive; x = not tested or not shown.
SMILES,SENP1 FRET inh,SENP6 inh,HSP90 inh,SENP7 inh,SENP8 block-1,SENP8 block-2
CNC(C)C#Cc1ccc2oc3cc(C)c(C)cc3c(=O)c2c1 (stereo not given),-31,84*,x,43,69*,-94
COc1ccc(NC(=O)CON=CC(=O)Nc2ccc(C)cc2)c(OC)c1,0,-2,x,5,-1,-4
Cc1ccc(CN2CCCC2(C)C(=O)NC(C)C)cc1 (stereo not given),2,x,x,x,x,24
O=C1C(Cl)=C(NCCc2ccccc2)C(=O)c2ccccc21,6,x,x,x,x,-82
Cc1cc(SCC(=O)NCC2CCCO2)nc2ccccc12 (stereo not given),57*,5,-3,-6,-5,-11
CSc1ncccc1C(=O)Nc1nc2ccc(Oc3ccccc3)cc2s1,-1,94*,0,95*,90*,-159
Cc1cc(C)nc(NC(=O)Nc2ccc3c(c2)OCO3)c1,-1,4,-1,1,1,16
COc1ccc(CCN2CC(C(=O)NCCc3ccccc3C)CCC2=O)cc1 (stereo not given),3,-4,3,7,-4,21
CN(C)c1cccc(/C=C(\C#N)c2ccccc2)c1,-111,55*,2,37,57*,17
Nc1ccc(-c2nc3ccc(N)cc3[nH]2)cc1,-10,18,-3,13,-3,-421
COc1ccc2c(c1)CC/C2=N\OC(=O)c1ccccc1OC,1,68*,-3,67*,42,25
ClN=C1C=CC=CC1=NCl,-7,x,x,x,x,38*
Cc1ccccc1C(=O)Nc1nnc(-c2ccco2)s1,1,54*,8,73*,44,-197
CCCCc1ccc(CC2S/C(=C(\C#N)C(=O)N3CCOCC3)N(c3ccccc3)C2=O)cc1 (stereo not given),34*,-4,2,6,4,20
CCOc1cc(C2CC(=O)NC(SCC)=C2C#N)ccc1O (stereo not given),-1,16,-1,7,0,7
O=c1[nH][nH]c2c(N=Cc3ccccc3O)ccc(F)c12,13,x,2,x,x,47*
CCCCN1C(=O)C(CC(=O)NCc2ccco2)CC(C(=O)N(CC)CC)=C1C (stereo not given),-1,x,x,x,x,6
CC(=O)Nc1c(C(=O)Nc2ccc3c(c2)OCO3)oc2ccccc12,-1,9,-7,-7,-10,-10
O=C(NCCc1csc(-c2ccccc2)n1)c1c(F)cccc1F,1,-13,41*,-1,0,-2
C=CCN1C(=O)/C(=C\c2cc(Br)c(OCc3ccccn3)c(OC)c2)SC1=S,3,-9,-1,5,2,23
COc1cccc(-c2nn(C)c3sc(C(=O)N4CCOCC4)cc23)c1,4,9,27*,3,3,-24
CCOC(=O)N=Nc1c2ccccc2c2nc3no[nH]c3nc12,2,62*,6,31,31,94*
O=C(c1ccc(COc2ccc(Cl)cc2Cl)o1)N1CCCC1,0,-12,-6,7,-11,0
Cc1ccc2nc(-c3ccccc3)nn2c1,2,x,x,x,x,7
O=C(N=Nc1ccc(NOC(=O)c2ccccc2Br)cc1)c1ccccc1O,x,91*,1,63*,86*,x
NC(=S)Nc1cccc2cccnc12,1,-4,7,4,3,5
O=C(Oc1ccccc1C(=O)Nc1ccccc1)c1ccccc1Br,1,x,-5,x,x,-31
c1ccc2c(c1)CCN(c1nc3cc4c(cc3s1)OCO4)C2,-80,88*,3,96*,94*,-82
Cc1ccc(NC2=C/C(=N/S(=O)(=O)c3cccs3)c3ccccc3C2=O)cc1C,1,x,2,x,x,61*
CCCCOCCCNC(=O)c1ccc2c(c1)OCO2,-1,-10,0,1,3,-2
